The target of data set [1] is T1, CYP1A1 (Mus musculus, UniProt P00184).
T1 sequence (P00184 whole entry): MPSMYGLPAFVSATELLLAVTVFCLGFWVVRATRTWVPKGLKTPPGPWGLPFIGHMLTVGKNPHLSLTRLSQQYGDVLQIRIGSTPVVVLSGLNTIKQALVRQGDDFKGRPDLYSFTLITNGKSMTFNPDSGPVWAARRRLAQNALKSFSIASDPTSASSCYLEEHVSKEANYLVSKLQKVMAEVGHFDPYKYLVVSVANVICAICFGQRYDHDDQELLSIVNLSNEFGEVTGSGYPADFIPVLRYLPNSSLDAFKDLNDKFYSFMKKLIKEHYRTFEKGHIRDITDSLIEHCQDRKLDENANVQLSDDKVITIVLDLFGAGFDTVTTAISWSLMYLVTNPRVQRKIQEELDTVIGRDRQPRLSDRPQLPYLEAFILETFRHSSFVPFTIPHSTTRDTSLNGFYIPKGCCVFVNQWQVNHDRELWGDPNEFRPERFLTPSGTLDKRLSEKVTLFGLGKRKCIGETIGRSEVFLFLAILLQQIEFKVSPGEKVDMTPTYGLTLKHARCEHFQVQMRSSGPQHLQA
The experiment in a line: Induction of CYP1A1 activity in mouse Hepa-1c1c7 cells assessed as induction ratio at 0.5 uM after 48 hrs by EROD assay relative to control. In kind it is ADME, cell-based. Put shortly: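 About 10,000 Hepa1c1c7 cells/well cultured 24 h, then compound (0.5% DMSO final) for 48 h, at roughly 4 × the concentration doubling NQO1 activity. After PBS wash, cells given 5 µM 7-ethoxyresorufin plus 2 mM salicylamide, 37 °C, 40 min; resorufin fluorescence ex 530/em 590 nm, corrected for compound fluorescence. Ratio = (treated − blank)/(DMSO control − blank); mean ± SD, n = 3.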

Data set [2] deals with HCT-116. The experiment in a line: Antiproliferative activity against human HCT116 cells after 72 hrs by MTT assay. As to conditions: HCT-116, 72 h. It is filed as functional, cell-based. The essentials: (§1)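 Cells seeded at 10,000 (MCF7), 4000 (HCT116) or 5000 (CCL186) per well and grown 24 h; MCF7 and CCL186 in EMEM with pyruvate, glutamine, 10% FBS; HCT116 in McCoy's 5A with 10% FBS. Compounds from DMSO stocks (≤1% DMSO final), 72 h exposure; MTT 0.5 mg/ml for 3 h, formazan in DMSO read at 590 nm. IC50 from sigmoidal survival curve, three separate occasions.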

Data set [3] relates to MCF7. Put plainly: Antiproliferative activity against human MCF7 cells after 72 hrs by MTT assay. It is filed as functional, cell-based. As to conditions: MCF7, 72 h. The essentials: as §1
(Tetrazolium dyes change colour on reduction, which living cells bring about.)

Data set [4] is described as follows: Antiproliferative activity against human CCL186 cells after 72 hrs by MTT assay. It is filed as cell-based. As to conditions: CCL186, 72 h. The essentials: as §1
Data set [5] has as its system MCF7. The experiment in a line: Selectivity ratio of IC50 for human CCL186 cells to IC50 for human MCF7 cells. Put shortly: (§2)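 MTT assay. MCF7 and CCL186 cells were grown in EMEM/10% FBS, HCT116 in McCoy's 5A/10% FBS. Seeding was 10,000 (MCF7), 4000 (HCT116) and 5000 (CCL186) cells per well, 24 h. Compound exposure was 72 h, DMSO ≤1% final. MTT 0.5 mg/ml for 3 h, formazan dissolved in DMSO, A590. IC50 came from sigmoidal survival curves, with 3 separate occasions per concentration. Ratio = IC50 CCL186 / IC50 of the cancer line.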

The nature of data set [6]: Selectivity ratio of IC50 for human CCL186 cells to IC50 for human HCT116 cells. It is filed as ADME, cell-based, HCT-116. As to conditions: CCL186 cells and HCT116 cells, read-out: Ratio IC50. Put shortly: as §2
The subject of data set [7] is HCT-116. Put plainly: Cell cycle arrest in human HCT116 cells released from G1 block assessed as accumulation at sub G1 phase at 2.5 uM after 24 hrs by flow cytometry. In kind it is functional.
The test system of data set [8] is HCT-116. The experiment in a line: Cell cycle arrest in human HCT116 cells released from G2 block assessed as accumulation at sub G1 phase at 2.5 uM after 24 hrs by flow cytometry. It is filed as functional. A general note: In flow cytometry, cells or beads pass a laser one at a time.
The test system of data set [9] is HCT-116. The experiment in a line: Cell cycle arrest in human HCT116 cells released from G1 block assessed as accumulation at G1 phase at 2.5 uM after 24 hrs by flow cytometry. It is filed as functional.
Data set [10] concerns HCT-116. The experiment in a line: Cell cycle arrest in human HCT116 cells released from G2 block assessed as accumulation at G1 phase at 2.5 uM after 24 hrs by flow cytometry. It is filed as functional.
For data set [11], the system named is HCT-116. Put plainly: Cell cycle arrest in human HCT116 cells released from G1 block assessed as accumulation at S phase at 2.5 uM after 24 hrs by flow cytometry. In kind it is functional.
Data set [12] has as its system HCT-116. The experiment in a line: Cell cycle arrest in human HCT116 cells released from G2 block assessed as accumulation at S phase at 2.5 uM after 24 hrs by flow cytometry. It is filed as functional.
In data set [13] the test system is HCT-116. The experiment in a line: Cell cycle arrest in human HCT116 cells released from G1 block assessed as accumulation at G2/M phase at 2.5 uM after 24 hrs by flow cytometry. It is filed as functional.
Data set [14] can be described thus: Cytotoxicity against mouse Hepa-1c1c7 cells after 48 hrs by MTT assay. It is filed as cell-based. As to conditions: hepa-1c1c7, 48 h. Put shortly:
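Murine hepatoma cells in α-MEM with 10% heat- and charcoal-treated fetal calf serum, passages 6–17; MTT read-out as for the cancer lines but with 48 h compound exposure. Highest concentration tested 25 µM. IC50 from survival-versus-concentration curve; mean and SD, n = 3.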

Data set [15] deals with NAD(P)H dehydrogenase [quinone] 1 (Mus musculus) (UniProt Q64669). The experiment in a line: Induction of NQO1 activity in mouse Hepa-1c1c7 cells assessed as induction ratio at 0.5 uM after 48 hrs by MTT assay relative to control. It is filed as cell-based. Put shortly:
(§3)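 Hepa1c1c7 cells, 10,000 per well, 24 h, were then treated 48 h (DMSO ≤0.5%). Digitonin/EDTA lysates were assayed for menadione-dependent MTT-formazan formation using a G6P/G6PDH NADPH-generating mix with FAD at pH 7.4. The reaction ran 5 min, was stopped with dicoumarol, and read at A590. Degree of induction = (A test − blank)/(A control − blank). Ratios were read off the induction–concentration plot at the EROD test concentration.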

The subject of data set [16] is HCT-116. Put plainly: Cell cycle arrest in human HCT116 cells released from G2 block assessed as accumulation at G2/M phase at 2.5 uM after 24 hrs by flow cytometry. It is filed as functional.
The target in data set [17] is NAD(P)H dehydrogenase [quinone] 1 (Mus musculus) (UniProt Q64669). Put plainly: Induction of NQO1 activity in mouse Hepa-1c1c7 cells assessed as induction ratio at 15 uM after 48 hrs by MTT assay relative to control. It is filed as cell-based. The essentials:
as §3

The target in data set [18] is T1, CYP1A1. Put plainly: Induction of CYP1A1 activity in mouse Hepa-1c1c7 cells assessed as induction ratio at 15 uM by EROD assay relative to control. It is filed as ADME, cell-based. The essentials:
(§4)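 Hepa1c1c7 cells were seeded at 10,000 per well and grown 24 h. They were then exposed 48 h to compound (final DMSO 0.5% v/v) at about 4 × the NQO1 CD. After a PBS wash, cells got 5 µM 7-ethoxyresorufin plus 2 mM salicylamide in medium, 37 °C, 40 min. Resorufin was read at ex 530/em 590 nm, corrected for compound fluorescence. Ratio = (F treated − blank)/(F DMSO control − blank); mean ± SD, n = 3.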

Data set [19] addresses T1, CYP1A1. Put plainly: Induction of CYP1A1 activity in mouse Hepa-1c1c7 cells assessed as induction ratio at 50 nM after 48 hrs by EROD assay relative to control. It is filed as ADME, cell-based. Put shortly: as §4
Data set [20] concerns the target NAD(P)H dehydrogenase [quinone] 1 (Mus musculus) (UniProt Q64669). The experiment in a line: Induction of NQO1 activity in mouse Hepa-1c1c7 cells assessed as induction ratio at 50 nM after 48 hrs by MTT assay relative to control. It is filed as cell-based. Put shortly:
as §3

Data set [21] can be described thus: Ratio of induction of NQO1 activity to induction of CYP1 activity in mouse Hepa-1c1c7 cells at 50 nM after 48 hrs.

NAD(P)H dehydrogenase [quinone] 1 (Mus musculus), sequence (Q64669 whole entry): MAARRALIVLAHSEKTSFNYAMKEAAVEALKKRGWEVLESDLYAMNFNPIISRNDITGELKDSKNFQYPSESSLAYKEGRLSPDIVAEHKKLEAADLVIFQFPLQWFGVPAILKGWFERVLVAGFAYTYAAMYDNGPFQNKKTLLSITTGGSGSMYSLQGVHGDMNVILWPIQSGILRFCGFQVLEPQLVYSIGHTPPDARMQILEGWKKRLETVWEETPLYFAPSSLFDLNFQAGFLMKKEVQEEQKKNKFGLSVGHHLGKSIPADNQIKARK

With `COc1cccc(/C=C2/C(=O)Nc3cc(OC)ccc32)c1`, the fold induction at 48 h, 0.5 µM in data set [1] turned out to be 1.13. The IC50 in data set [2] was found to be 1200 nM; in data set [3] it was 1300 nM; in data set [4] it was 1800 nM; in [14], 9800 nM. Moreover, the “Ratio IC50” value in data set [5] stood at 1.5. Also, the selectivity ratio in data set [6] stood at 1.4. Besides, the Activity was 4.22% in data set [7]; 30.54% in [8]; 10.56% in [9]; 26.01% in data set [10]; 13.81% in [11]; 15.36% in [12]. For the same molecule, the Activity in [13] was 71.54%; in data set [16] it was 43.57%. Also, the Ratio in data set [15] came out at 3.08.

Consider `O=C1Nc2ccccc2/C1=C\c1ccc(F)cc1F`, for which, in data set [17], the Ratio was 5.06. Further, the fold induction at 15 µM in [18] stood at 1.89. Moreover, the IC50 in data set [14] is greater than 25000 nM.

`O=C1Nc2ccccc2/C1=C1\C(=O)Nc2cc(Cl)ccc21`: in data set [14], the IC50 was greater than 25000 nM. For the same molecule, the fold induction at 48 h, 0.05 µM in data set [19] was determined as 2.09. The Ratio is 2.88 in data set [20] and 1.38 in data set [21].

What is called fold induction is the ratio of treated to control signal. Usually IC50 stands for the midpoint of a concentration-inhibition curve. Read a high IC50 as lower potency.

Values taken from ChEMBL document CHEMBL1153905, “Functionalized 3-benzylidene-indolin-2-ones: inducers of NAD(P)H-quinone oxidoreductase 1 (NQO1) with antiproliferative activity” (Bioorg Med Chem, 2009).
